Assay results published in ChEMBL document CHEMBL4732210, “Discovery of new phenyl sulfonyl-pyrimidine carboxylate derivatives as the potential multi-target drugs with effective anti-Alzheimer's action: Design, synthesis, crystal structure and in-vitro biological evaluation” (Eur J Med Chem, 2021).

Tests used:
Type in all cases: cell-based
Conditions in all cases: Erythrocyte
[1] = compound: CCOC(=O)c1c(C)nc(N2CCN(S(=O)(=O)c3ccc(NC(C)=O)c(Cl)c3)CC2)nc1-c1ccc(OC)c(OC)c1; assay: Non-competitive inhibition of AChE in human erythrocytes assessed as Km at 50 nM measured at 2 mins interval for 10 mins by Lineweaver-Burk plot analysis
In short: (§1)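 Human AChE kinetics in the Ellman DTNB assay. Inhibitor at 25, 50 and 100 nM, each with six ATCI concentrations, against an inhibitor-free series. Activity read every 2 min over 10 min. Km and Vmax from Michaelis–Menten non-linear regression; mechanism from Lineweaver–Burk plots; Ki from Dixon plot over four inhibitor concentrations and from slope/intercept replots. Triplicate.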

[2] = compound: CCOC(=O)c1c(C)nc(N2CCN(S(=O)(=O)c3ccc(NC(C)=O)c(Cl)c3)CC2)nc1-c1ccc(OC)c(OC)c1; assay: Non-competitive inhibition of AChE in human erythrocytes assessed as Km at 100 nM measured at 2 mins interval for 10 mins by Lineweaver-Burk plot analysis; in short: as §1
[3] = compound: CCOC(=O)c1c(C)nc(N2CCN(S(=O)(=O)c3ccc(NC(C)=O)c(Cl)c3)CC2)nc1-c1ccc(OC)c(OC)c1; assay: Non-competitive inhibition of AChE in human erythrocytes assessed as Vmax at 50 nM measured at 2 mins interval for 10 mins by Lineweaver-Burk plot analysis; in short: as §1
[4] = compound: CCOC(=O)c1c(C)nc(N2CCN(S(=O)(=O)c3ccc(NC(C)=O)c(Cl)c3)CC2)nc1-c1ccc(OC)c(OC)c1; assay: Non-competitive inhibition of AChE in human erythrocytes assessed as Vmax at 100 nM measured at 2 mins interval for 10 mins by Lineweaver-Burk plot analysis; in short: as §1
[5] = compound: CCOC(=O)c1c(C)nc(N2CCN(S(=O)(=O)c3ccc(NC(C)=O)c(Cl)c3)CC2)nc1-c1ccc(OC)c(OC)c1; assay: Non-competitive inhibition of AChE in human erythrocytes assessed as Km at 25 nM measured at 2 mins interval for 10 mins by Lineweaver-Burk plot analysis; in short: as §1
[6] = compound: CCOC(=O)c1c(C)nc(N2CCN(S(=O)(=O)c3ccc(NC(C)=O)c(Cl)c3)CC2)nc1-c1ccc(OC)c(OC)c1; assay: Non-competitive inhibition of AChE in human erythrocytes assessed as Vmax at 25 nM measured at 2 mins interval for 10 mins by Lineweaver-Burk plot analysis; in short: as §1

B1: Acetylcholinesterase (Homo sapiens), P22303 (protein)
chain: MRPPQCLLHTPSLASPLLLLLLWLLGGGVGAEGREDAELLVTVRGGRLRGIRLKTPGGPVSAFLGIPFAEPPMGPRRFLPPEPKQPWSGVVDATTFQSVCYQYVDTLYPGFEGTEMWNPNRELSEDCLYLNVWTPYPRPTSPTPVLVWIYGGGFYSGASSLDVYDGRFLVQAERTVLVSMNYRVGAFGFLALPGSREAPGNVGLLDQRLALQWVQENVAAFGGDPTSVTLFGESAGAASVGMHLLSPPSRGLFHRAVLQSGAPNGPWATVGMGEARRRATQLAHLVGCPPGGTGGNDTELVACLRTRPAQVLVNHEWHVLPQESVFRFSFVPVVDGDFLSDTPEALINAGDFHGLQVLVGVVKDEGSYFLVYGAPGFSKDNESLISRAEFLAGVRVGVPQVSDLAAEAVVLHYTDWLHPEDPARLREALSDVVGDHNVVCPVAQLAGRLAAQGARVYAYVFEHRASTLSWPLWMGVPHGYEIEFIFGIPLDPSRNYTAEEKIFAQRLMRYWANFARTGDPNEPRDPKAPQWPPYTAGAQQYVSLDLRPLEVRRGLRAQACAFWNRFLPKLLSATDTLDEAERQWKAEFHRWSSYMVHWKNQFDHYSKQDRCSDL
Q: With B1 as the protein, how does the Km [1] read?
A: 0.0852 µM

Q: And the Km [2]?
A: 0.0965 µM

Q: And the Vmax [3]?
A: 6.52 U/min

Q: What about the Vmax [4] of the same protein?
A: 5.54 U/min

Q: What about the Km [5] of the same protein?
A: 0.0772 µM

Q: What about the Vmax [6] of the same protein?
A: 7.2 U/min
